Measured values from ChEMBL document CHEMBL4007470, “Discovery of a 2'-fluoro-2'-C-methyl C-nucleotide HCV polymerase inhibitor and a phosphoramidate prodrug with favorable properties” (Bioorg Med Chem Lett, 2017).
≈ marks a conversion by molar mass, not a printed value. One block for each compound: values may come before it.

Experiments:
Hepatitis C virus [1] = test: Antiviral activity against HCV genotype 1a infected in human HuH7 cells by luciferase reporter gene assay; type: functional, cell-based, Hepacivirus hominis, subtype 1a
[2] = Half life in hamster plasma at 2 uM by LC-MS/MS analysis; type: ADME, cell-free; details: cricetinae
Outline: (§1)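 Compound at 2 μM incubated in plasma at 37 °C for up to 4 h. Aliquots quenched with 9 volumes of acetonitrile containing internal standard, then centrifuged. Supernatant analysed by LC-MS/MS.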

Plasma [3] = test: (§2) Half life in human plasma at 2 uM by LC-MS/MS analysis; type: ADME, cell-free; details: 2 µM; outline: as §1
[4] = Half life in hamster intestinal S9 fractions at 2 uM by LC-MS/MS analysis; type: ADME, Intestine; details: cricetinae
Hepatitis C virus [5] = test: Antiviral activity against HCV genotype 4a infected in human HuH7 cells by luciferase reporter gene assay; type: functional, cell-based, Hepacivirus hominis
Hepatitis C virus [6] = test: Antiviral activity against HCV genotype 1b infected in human HuH7 cells by luciferase reporter gene assay; type: functional, cell-based, Hepacivirus hominis
Outline: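 Luciferase-reporter genotype 1b subgenomic replicon in Huh-7 cells; EC50 is concentration giving 50% inhibition. Values are averages of at least three repeats.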

Liver = test: (§3) Hepatic extraction in human liver S9 fractions at 2 uM by LC-MS/MS analysis; type: ADME; details: s9, 2 µM, 2 µM
Outline: (§4)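 Compound at 2 μM incubated with S9 fractions at 37 °C for 90 min with NADPH and UDPGA. Quenched with aqueous acetonitrile/methanol containing internal standard and analysed by LC-MS/MS. Half-life from an exponential fit assuming first-order kinetics. Hepatic extraction predicted from half-life using the well-stirred model.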

[7] = Hepatic extraction in hamster liver S9 fractions at 2 uM by LC-MS/MS analysis; type: ADME; details: cricetinae; outline: as §4
[8] = Permeability of the compound from basolateral to apical side in human Caco2 cells at 10 uM; type: ADME, cell-based, Caco-2
Outline: (§5)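 Caco-2 permeability at 10 μM compound, measured in apical-to-basolateral and basolateral-to-apical directions.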

[9] = Permeability of the compound from apical to basolateral side in human Caco2 cells at 10 uM; type: ADME, cell-based, Caco-2; outline: as §5
[10] = Activity at human mitochondrial RNA polymerase assessed as incorporation rate relative to ATP; type: ADME
[11] = Inhibition of HCV genotype 1b wild-type NS5B RNA dependent RNA polymerase; design: species or system Hepatitis C virus subtype 1b
DNA polymerase beta = DNA polymerase beta (Homo sapiens, UniProt P06746); test: Inhibition of human DNA polymerase-beta
[12] = Inhibition of human DNA polymerase-alpha
[13] = tested on: RNA-directed RNA polymerase (Hepacivirus hominis), O39930 [UNDEFINED MUTATION]; test: Inhibition of HCV genotype 1b wild-type NS5B RNA dependent RNA polymerase S282T mutant relative to control; details: Hepatitis C virus subtype 1b
[14] = Inhibition of human RNA polymerase-2
[15] = Inhibition of human DNA polymerase-gamma
[16] = Fraction absorbed in Beagle dog at 5 mg/kg, po; type: ADME, organism-based, Canis lupus familiaris; details: in vivo, read-out: Fabs
Outline: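 Male beagle dogs dosed orally at 5 mg/kg. Fraction absorbed determined by portal vein sampling.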

Plasma [17] = test: Stability in rat plasma at 2 uM up to 4 hrs by LC-MS/MS analysis; type: ADME, cell-free; outline: as §1
[18] = Solubility of the compound in pH 7.4 solution; type: physicochemical
Outline: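 Solubility measured at pH 7.4 using amorphous material.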

[19] = Prodrug activation in Syrian golden hamster liver assessed as triphosphate metabolite formation at 5 mg equivalents/kg, po after 1 hr by LC-MS/MS analysis; type: ADME, organism-based, Mesocricetus auratus; details: in vivo
Outline: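 Golden Syrian hamsters (groups of 12) dosed orally at 5 mg-eq/kg in EtOH/PEG400/water buffered with 50 mM pH 4 citrate. Livers harvested under isoflurane at 1 h and extracted in cold KOH/EDTA/70% MeOH with Cl-ATP. Triphosphate measured by LC/MS/MS, with endogenous ATP checked for sample stability.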

[20] = Prodrug activation in human HuH7 cells infected with HCV genotype 1b assessed as ((2R,3R,4R,5S)-5-(4-aminoimidazo[1,2-f][1,2,4]triazin-7-yl)-4-fluoro-3-hydroxy-4-methyltetrahydrofuran-2-yl)methyl tetrahydrogen triphosphate level per million cells at 10 uM after 2 hrs by LC-MS/MS analysis; type: cell-based; details: huh-7, 2 h
Outline: (§6)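 HCV genotype 1b replicon Huh-7 cells (DMEM with glutaMAX, 10% heat-inactivated FBS, penicillin-streptomycin, G418) grown to confluency (0.88×10^6 cells/well), exposed continuously to prodrug at 10 μM for up to 24 h; washed in ice-cold saline, extracted into 70% methanol overnight, dried, resuspended in 1 mM ammonium phosphate pH 8.5; triphosphate quantified by LC-MS/MS; LLOQ 0.137 pmol/million cells; duplicate wells, single experiment.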

[21] = as §2; type: ADME, cell-free; outline: as §1
[22] = Prodrug activation in human HuH7 cells infected with HCV genotype 1b assessed as ((2R,3R,4R,5S)-5-(4-aminoimidazo[1,2-f][1,2,4]triazin-7-yl)-4-fluoro-3-hydroxy-4-methyltetrahydrofuran-2-yl)methyl tetrahydrogen triphosphate level per million cells at 10 uM after 6 hrs by LC-MS/MS analysis; type: cell-based; details: huh-7, 6 h; outline: as §6
[23] = as §3; type: ADME; details: liver S9 fractions, read-out: ERH; outline: as §4
Huh-7 = test: Cytotoxicity against human HuH7 cells; type: cell-based
[24] = Half life in human intestinal S9 fractions at 2 uM by LC-MS/MS analysis; type: ADME, Intestine; outline: as §4
[25] = Prodrug activation in human HuH7 cells infected with HCV genotype 1b assessed as ((2R,3R,4R,5S)-5-(4-aminoimidazo[1,2-f][1,2,4]triazin-7-yl)-4-fluoro-3-hydroxy-4-methyltetrahydrofuran-2-yl)methyl tetrahydrogen triphosphate level per million cells at 10 uM after 24 hrs by LC-MS/MS analysis; type: cell-based; details: huh-7, 24 h; outline: as §6
[26] = Hepatitis C virus, genotype 1b, Huh-7

EC50 (Hepatitis C virus [1]): 7.3 µM
t1/2 ([2]; 2 µM): 7.17 h
t1/2 (Plasma [3]): > 13.2 h
t1/2 ([4]; s9, 2 µM, 2 µM): 0.3 h
EC50 (Hepatitis C virus [5]): 0.74 µM
EC50 (Hepatitis C virus [6]): 31.2 µM
ERH (Liver): 78%
ERH ([7]; s9, 2 µM, 2 µM): 96%
permeability ([8]; caco-2, 10 µM, 10 µM): 9.2 ×10⁻⁶ cm/s
permeability ([9]; caco-2, 10 µM, 10 µM): 1.3 ×10⁻⁶ cm/s
SMILES: CC(C)OC(=O)C1(NP(=O)(OC[C@H]2O[C@@H](c3cnc4c(N)ncnn34)[C@](C)(F)[C@@H]2O)Oc2ccccc2)CCC1 (stereo in doubt; 54)

SMILES: C[C@@]1(F)[C@H](O)[C@@H](COP(=O)(O)OP(=O)(O)OP(=O)(O)O)O[C@H]1c1cnc2c(N)ncnn12
Activity [10]: 0.04%
IC50 [11]: 0.15 µM
IC50 (DNA polymerase beta): > 200 µM
EC50 (Hepatitis C virus [6]; [26]): > 89 µM
IC50 [12]: > 200 µM
fold change (FC) [13]: 5.9
IC50 [14]: > 200 µM
IC50 [15]: > 200 µM

Fa [16]: 10%
Stability (Plasma [17]): Unstable
solubility [18]: 306 µg/mL (≈ 614 µM)
liver triphosphate concentration [19]: 0.53 µM
Papp B→A at 10 µM ([8]; Caco-2, read-out: permeability): 8.9 ×10⁻⁶ cm/s
Papp A→B at 10 µM ([9]; Caco-2, read-out: permeability): 0.2 ×10⁻⁶ cm/s
SMILES: CC(C)OC(=O)[C@H](C)N[P@@](=O)(O)OC[C@H]1O[C@@](C#N)(c2ccc3c(N)ncnn23)[C@](C)(O)[C@@H]1O

SMILES: C[C@@]1(CO)[C@H](O)CC[C@@]2(C)[C@H]1CC[C@H]1C[C@@H]3C[C@@]12CC[C@]3(O)CO [APHIDICOLIN]
IC50 [12]: 7.3 µM

SMILES: CCOC(=O)[C@H](C)NP(=O)(OC[C@H]1O[C@@H](c2cnc3c(N)ncnn23)[C@](C)(F)[C@@H]1O)Oc1ccccc1 (stereo partly drawn)
EC50 (Hepatitis C virus [1]; Hepatitis C virus, subtype 1a, Huh-7): 0.37 µM
half-life at 2 µM [2]: > 13.2 h
Drug metabolism [20]: 2.4 pmol
half-life at 2 µM [21]: 7.57 h
half-life at 2 µM ([4]; intestinal S9 fractions): 0.4 h
EC50 (Hepatitis C virus [5]; Hepatitis C virus, genotype 4a, Huh-7): 0.1 µM
EC50 (Hepatitis C virus [6]; [26]): 0.58 to 0.59 µM
Drug metabolism [22]: 13 pmol
hepatic extraction ratio at 2 µM [23]: 0.83
hepatic extraction ratio at 2 µM ([7]; liver S9 fractions, read-out: ERH): 0.76
Activity (Huh-7): Non-Toxic
half-life at 2 µM [24]: 2.23 h
Drug metabolism [25]: 20.5 pmol
